Source: ChEMBL document CHEMBL1121814, “Monophenolic 2-(dipropylamino)indans and related compounds: central dopamine-receptor stimulating activity” (1981)
Calls of active or inactive are those of the source.

Key:
Canis familiaris [1] = organism: Canis familiaris; assay: Emetic activity in dogs given as total dose at which the animal vomits; format: functional, Canis lupus familiaris
In short: (§1)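 Four female beagles (8–15 kg) with free access to food and water, not pretreated. Drug was infused iv at constant rate into the cephalic vein. The rate (k0) was set so that vomiting would be expected about 10 min after the start of infusion. The total dose infused at vomiting was recorded. Relative k0 is the compound's k0 divided by the apomorphine k0.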

Rattus norvegicus [2] = organism: Rattus norvegicus; assay: Motor activity in reserpinized rats at the biochemical ED100 dose level expressed as accumulation counts per 60 min; format: functional
In short: (§2)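 Male Sprague–Dawley rats (200–350 g) pretreated with reserpine 10 mg/kg ip 6 h beforehand. Drugs in saline given sc at doses matching the biochemical ED50 and ED100 for the DA-synthesis decrease. Each rat was caged singly in a photocell motility meter right after dosing and counts were accumulated over 60 min, testing between 1 and 6 p.m. Means ± SEM, n = 3–4, compared by ANOVA then Student's t test.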

Rattus norvegicus [3] = organism: Rattus norvegicus; assay: Estimated dose giving a half-maximal decrease of the DA synthesis rate in the limbic system of rat brain; format: functional
In short: (§3)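 Male Sprague–Dawley rats (200–350 g) were reserpinized, then given the drug sc in saline at four to six dose levels. NSD 1015 (100 mg/kg ip) was given 30 min before death to block decarboxylase. DOPA accumulation was measured spectrophotometrically in the limbic system and striatum as an index of DA synthesis rate. ED50 and ED100 were read from separate dose–response curves for each brain area. Experiments ran 9–12 a.m.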

Canis familiaris [4] = assay: Relative rate of administration of compound in dogs; format: functional, Canis lupus familiaris; in short: as §1
Rattus norvegicus [5] = organism: Rattus norvegicus; assay: Estimated dose giving a half-maximal decrease of the DA synthesis rate in the striatum of rat brain; format: functional; in short: as §3
Rattus norvegicus [6] = organism: Rattus norvegicus; assay: Estimated dose giving an approximately maximal decrease of the DA synthesis rate; format: functional; in short: as §3
Rattus norvegicus [7] = organism: Rattus norvegicus; assay: Motor activity in reserpinized rats at the biochemical ED50 dose level expressed as accumulation counts per 60 min; format: functional; in short: as §2
Canis lupus familiaris = assay: Emetic activity in dogs by constant-rate intravenous infusion was measured
Canis familiaris [8] = organism: Canis familiaris; assay: Total dose at which the animal vomits; format: functional, Canis lupus familiaris; in short: as §1
Rattus norvegicus [9] = assay: Estimated dose giving a half-maximal decrease of the DA synthesis rate in the limbic system of rat brain; I = Inactive (>45 umol/kg); format: functional, organism-based; in short: as §3
Rattus norvegicus [10] = assay: Estimated dose giving a half-maximal decrease of the DA synthesis rate in the striatum of rat brain; I = Inactive (>45 umol/kg); format: functional, organism-based; in short: as §3
Rattus norvegicus [11] = assay: Estimated dose giving an approximately maximal decrease of the DA synthesis rate; I = Inactive (>45 umol/kg); format: functional, organism-based
In short: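 Male Sprague-Dawley rats (200–350 g) pretreated with reserpine. Compounds dissolved in saline and given sc at four to six dose levels. Aromatic L-amino acid decarboxylase inhibited with NSD 1015 (100 mg/kg ip, 30 min before death). Brain DOPA measured spectrophotometrically as an index of DA synthesis rate. Experiments run 9–12 a.m. Dose read from separate dose–response curves for each brain area.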

| SMILES | TED (Canis familiaris [1]) [nM/kg] | Accumulation counts (Rattus norvegicus [2]) | ED50 (Rattus norvegicus [3]) [µmol/kg] | rel ko (Canis familiaris [4]) | ED50 (Rattus norvegicus [5]) [µmol/kg] | ED100 (Rattus norvegicus [6]) [nM/kg] | Accumulation counts (Rattus norvegicus [7]) | rel ko (Canis lupus familiaris) | TED (Canis familiaris [8]) [nM/kg] | ED50 (Rattus norvegicus [9]) | ED50 (Rattus norvegicus [10]) | ED100 (Rattus norvegicus [11]) |
| --- | --- | --- | --- | --- | --- | --- | --- | --- | --- | --- | --- | --- |
| CCCN(CCC)C1Cc2ccc(O)cc2C1 (centres undefined) | 247 | 89 | 1.25 | 9.9 | 1.44 | 6500 | 23 | – | – | – | – | – |
| CN1CCc2cccc3c2[C@H]1Cc1ccc(O)c(O)c1-3 [APOMORPHINE] | – | 64 | 0.041 | – | 0.044 | 230 | 24 | 1 | 32.3 | – | – | – |
| CCCN(CCC)CC1Cc2cccc(O)c2C1 (centres undefined) | 292 | 89 | 0.67 | 9.1 | 0.96 | 4500 | 25 | – | – | – | – | – |
| CCCN(CCC)C1CCc2c(O)cccc2C1 (centres undefined) [5-OH-DPAT] | – | 76 | 0.011 | – | 0.009 | 40 | 25 | – | 4.7 | – | – | – |
| CCCN(CCC)C1Cc2cccc(O)c2C1 (centres undefined) | – | 108 | 0.059 | – | 0.063 | 350 | 13 | – | 25 | – | – | – |
| CCCN(CCC)CC1CCc2c(O)cccc2C1 (centres undefined) | – | – | – | – | – | – | – | – | – | inactive | inactive | inactive |
| CCCN(CCC)C1CCCc2c(O)cccc2C1 (centres undefined) | – | – | – | – | – | – | – | – | – | inactive | inactive | inactive |
